What all share (conditions): Homo sapiens
The subject of assay [1] is MT4. The assay is described as follows: Cytostatic concentration required to inhibit MT-4 cell proliferation. In kind it is functional. The method, boiled down:
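Mock-infected MT-4 cells (3 × 10^5/mL) incubated with compound dilutions for 5 days. Viable cells counted by trypan blue exclusion. CC50 = concentration reducing viable MT-4 cell number by 50%.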

Assay [2] deals with MT4. The assay is described as follows: Effective concentration required to inhibit HIV-1 IIIB in MT-4 cell culture. In kind it is functional, cell-based. An outline of the steps:
(§1)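 MT-4 cells (3 × 10^5/mL) infected at ~100 CCID50/mL and mixed with compound dilutions. Cytopathicity read by trypan blue exclusion at day 5. EC50 = concentration giving 50% protection against virus-induced loss of viability.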

Assay [3] deals with CCRF-CEM. The assay is described as follows: Cytostatic concentration required to inhibit CEM cell proliferation. Type of assay: functional. An outline of the steps: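 CEM cells, mock-infected, grown with serial compound dilutions for 4 days. CC50 taken as the concentration that inhibits CEM cell proliferation by 50%.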
Assay [4] concerns MT4. The assay is described as follows: Effective concentration required to inhibit HIV-2 ROD in MT-4 cell culture. In kind it is functional, cell-based. The method, boiled down: as §1
The subject of assay [5] is CCRF-CEM. The assay is described as follows: Effective concentration required to inhibit HIV-2 ROD in CEM cell culture. In kind it is functional, cell-based. An outline of the steps:
(§2)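 CEM cells (4 × 10^5/mL) infected at ~100 CCID50/mL and mixed with compound dilutions. Giant cell formation scored microscopically at day 4. EC50 = concentration inhibiting virus-induced cytopathicity by 50%.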

The subject of assay [6] is HEL. The assay is described as follows: Effective concentration required to inhibit HCMV Davis in HEL Cells. Type of assay: functional, cell-based. The method, boiled down: (§3)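 Confluent HEL cells infected with HCMV at 100 PFU/well. After 1-2 h, residual virus removed and MEM with 2% inactivated FCS added, with compound in duplicate at 5-fold dilution steps. After 7 days at 37 °C in 5% CO2, cells fixed with ethanol and Giemsa-stained; plaques or CPE scored microscopically. IC50 interpolated graphically; mean of two independent experiments.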

The test system of assay [7] is CCRF-CEM. The assay is described as follows: Effective concentration required to inhibit HIV-1 IIIB in CEM cell culture. Type of assay: functional, cell-based. An outline of the steps: as §2
The test system of assay [8] is HEL. The assay is described as follows: Effective concentration required to inhibit HCMV AD-169 in HEL Cells. Type of assay: functional, cell-based. The method, boiled down: as §3
Assay [9] has as its system HEL. The assay is described as follows: Cytostatic concentration required to inhibit HEL cell proliferation. Type of assay: functional. An outline of the steps:
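HEL fibroblasts seeded at 5 × 10^3 cells/well and grown 24 h, then given compound in duplicate. After 3 days at 37 °C in 5% CO2, cell number read on a Coulter counter. CC50 = concentration reducing cell growth by 50%.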

Assay [10] deals with HEL. The assay is described as follows: Minimal cytotoxic concentration required to cause microscopically visible alteration of cell morphology in HEL Cells. In kind it is functional. The method, boiled down: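 Uninfected HEL cells exposed to compound. Minimum cytotoxic concentration is the lowest level giving a microscopically detectable change in cell morphology.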

In general, CC50 refers to the concentration at which the toxic effect on the cells reaches its halfway point. Higher therefore signals better tolerance by the cells. Usually EC50 stands for the concentration needed to bring the measured effect to its halfway point.

Some results are limits rather than exact numbers.

Take `C=C(C)C(=O)NC(=O)NC1=CS(=O)(=O)O[C@@]12[C@@H](CO[Si](C)(C)C(C)(C)C)O[C@@H](n1cc(C)c(=O)n(C)c1=O)[C@@H]2O[Si](C)(C)C(C)(C)C`: the cytotoxic concentration (CC50) in the assay with MT4 [1] came to 1.19 µM; with CCRF-CEM [3] it was 1.2 µM; with HEL [9] it was 1.2 µM. Further, the EC50 in the assay with MT4 [2] is over 0.8 µM; in the assay on MT4 [4], over 0.8 µM; with CCRF-CEM [5], over 0.8 µM; in the assay on HEL [6], over 4 µM; in the assay with CCRF-CEM [7], over 0.8 µM; in the assay on HEL [8], over 20 µM. This compound gave an MCC with HEL [10] of 20 µM.
Turning to `CCOC(=O)CN1C(=O)CN(C(=O)NC2=CS(=O)(=O)O[C@@]23[C@@H](CO[Si](C)(C)C(C)(C)C)O[C@@H](n2cc(C)c(=O)n(C)c2=O)[C@@H]3O[Si](C)(C)C(C)(C)C)C1=O`, the values for the 50% cytotoxic concentration (CC50) in the assay on MT4 [1], with CCRF-CEM [3] and in the assay with HEL [9] were 1.43 µM, 1.42 µM and 2.5 µM, respectively. The EC50 with MT4 [2] was 0.88 µM; in the assay on MT4 [4], over 2 µM; in the assay on CCRF-CEM [5] it was over 2 µM; in the assay with HEL [6], 0.32 µM; in the assay on CCRF-CEM [7], 0.24 µM; in the assay on HEL [8], 0.29 µM. Also, the MCC with HEL [10] is at least 3.2 µM.
For `COC(=O)CNC1=CS(=O)(=O)O[C@@]12[C@@H](CO[Si](C)(C)C(C)(C)C)O[C@@H](n1cc(C)c(=O)n(C)c1=O)[C@@H]2O[Si](C)(C)C(C)(C)C`, the cytotoxic concentration (CC50) in the assay with MT4 [1] amounted to 105 µM; with CCRF-CEM [3] it was 96 µM; in the assay on HEL [9], 160 µM. The 50% effective concentration (EC50) with MT4 [2] was 1.61 µM; in the assay with MT4 [4], over 125 µM; in the assay with CCRF-CEM [5], over 125 µM; with HEL [6] it was over 400 µM; in the assay on CCRF-CEM [7], 0.6 µM; with HEL [8], over 400 µM. Also, the MCC in the assay with HEL [10] was at least 400 µM.
As for `COC(=O)CCNC1=CS(=O)(=O)O[C@@]12[C@@H](CO[Si](C)(C)C(C)(C)C)O[C@@H](n1cc(C)c(=O)n(C)c1=O)[C@@H]2O[Si](C)(C)C(C)(C)C`, the CC50 with MT4 [1] was over 250 µM; with CCRF-CEM [3], over 250 µM; in the assay with HEL [9], 94 µM. Further, the EC50 was over 250 µM in the assay with MT4 [2]; over 250 µM in the assay on MT4 [4]; over 250 µM in the assay on CCRF-CEM [5]; over 400 µM in the assay with HEL [6]; over 250 µM in the assay with CCRF-CEM [7]; over 400 µM in the assay with HEL [8]. Further, the MCC with HEL [10] was at least 400 µM.
With `Cc1cn([C@@H]2O[C@H](CO[Si](C)(C)C(C)(C)C)[C@@]3(OS(=O)(=O)C=C3NCCC(=O)OCc3ccccc3)[C@H]2O[Si](C)(C)C(C)(C)C)c(=O)n(C)c1=O`, the CC50 in the assay with MT4 [1] is over 250 µM; with CCRF-CEM [3], over 250 µM; with HEL [9], over 200 µM. Moreover, the half-maximal effective concentration (EC50) in the assay on MT4 [2] is over 250 µM; in the assay with MT4 [4], over 250 µM; in the assay on CCRF-CEM [5], over 250 µM; with HEL [6] it was over 400 µM; with CCRF-CEM [7], over 250 µM; with HEL [8], over 400 µM. Also, the MCC with HEL [10] was at least 400 µM.
As to `Cc1cn([C@@H]2O[C@H](CO[Si](C)(C)C(C)(C)C)[C@@]3(OS(=O)(=O)C=C3NCC(=O)O)[C@H]2O[Si](C)(C)C(C)(C)C)c(=O)n(C)c1=O`, the 50% cytotoxic concentration (CC50) in the assay with MT4 [1] worked out at 30 µM; in the assay on CCRF-CEM [3], 65 µM; with HEL [9], 136 µM. Further, the concentration giving a half-maximal response (EC50) in the assay on MT4 [2] was over 10 µM; in the assay on MT4 [4], over 10 µM; with CCRF-CEM [5] it was over 10 µM; in the assay on HEL [6] it was 32 µM; in the assay on CCRF-CEM [7], over 10 µM; in the assay with HEL [8] it was at least 50 µM. This compound also displayed an MCC in the assay on HEL [10] of 300 µM.
For the compound `CCOC(=O)CNC(=O)NC1=CS(=O)(=O)O[C@@]12[C@@H](CO[Si](C)(C)C(C)(C)C)O[C@@H](n1cc(C)c(=O)n(C)c1=O)[C@@H]2O[Si](C)(C)C(C)(C)C`, the figures for the CC50 in the assay with MT4 [1], with CCRF-CEM [3] and in the assay with HEL [9] were 3.78 µM, 5.02 µM and 13 µM, respectively. The half-maximal effective concentration (EC50) was over 2 µM in the assay on MT4 [2]; over 2 µM in the assay with MT4 [4]; over 2 µM in the assay on CCRF-CEM [5]; over 3.2 µM in the assay with HEL [6]; over 2 µM in the assay with CCRF-CEM [7]; over 3.2 µM in the assay with HEL [8]. In the assay on HEL [10], the MCC worked out at 16 µM.

For the origin of these results see ChEMBL document CHEMBL1142666, “Novel [2',5'-bis-O-(tert-butyldimethylsilyl)-beta-D-ribofuranosyl]- 3'-spiro-5''-(4''-amino-1'',2''-oxathiole-2'',2" -dioxide) derivatives with anti-HIV-1 and anti-human-cytomegalovirus activity” (J Med Chem, 2005).
